Results taken from ChEMBL document CHEMBL5096173, “Anti-SARS-CoV-2 Activity of Andrographis paniculata Extract and Its Major Component Andrographolide in Human Lung Epithelial Cells and Cytotoxicity Evaluation in Major Organ Cell Representatives” (J Nat Prod, 2021).

Legend:
[1] = system: SARS-CoV-2; assay: Antiviral activity against SARS CoV-2 (01/human/Jan2020/Thailand) infected in human Calu-3 cells for 2 hrs assessed as inhibition of viral replication measured after 48 hrs post infection by IFA assay; format: functional, organism-based; settings: for IC50: Severe acute respiratory syndrome coronavirus 2, (01/human/Jan2020/Thailand)
[2] = system: SARS-CoV-2; assay: Antiviral activity against SARS CoV-2 (01/human/Jan2020/Thailand) infected in human Calu-3 cells for 2 hrs assessed as inhibition of viral replication measured after 48 hrs post infection by plague assay; format: functional, organism-based; settings: Severe acute respiratory syndrome coronavirus 2, (01/human/Jan2020/Thailand)
[3] = system: SARS-CoV-2; assay: Antiviral activity against SARS CoV-2 (01/human/Jan2020/Thailand) infected in African green monkey Vero E6 cells for 2 hrs assessed as inhibition of viral replication measured after 48 hrs post infection by IFA assay; format: functional, organism-based; settings: Severe acute respiratory syndrome coronavirus 2, (01/human/Jan2020/Thailand), Vero C1008
[4] = system: SARS-CoV-2; assay: Antiviral activity against SARS CoV-2 (01/human/Jan2020/Thailand) infected in African green monkey Vero E6 cells assessed as inhibition of viral replication pre-infected with cells for 2 hrs followed by compound addition and measured after 48 hrs post infection by plague assay; format: functional, organism-based; settings: Severe acute respiratory syndrome coronavirus 2, (01/human/Jan2020/Thailand), Vero C1008
[5] = system: SARS-CoV-2; assay: Antiviral activity against SARS CoV-2 (01/human/Jan2020/Thailand) infected in human Calu-3 cells for 2 hrs assessed as reduction in extracellular viral RNA measured after 48 hrs post infection by qRT-PCR analysis; format: functional, organism-based; settings: Severe acute respiratory syndrome coronavirus 2, dose 0.1-100 µg/ml, DDE = dose-dependent effect
[6] = system: HepG2; assay: Cytotoxicity against human HepG2 cells assessed as reduction in cell viability incubated for 48 hrs by MTT assay; format: functional
Summary of the method: (§1)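 Cells plated at 5×10^4/well and exposed 48 h to 0–100 µM (or extract 0–100 µg/mL). MTT added at 0.5 mg/mL final for 4 h at 37 °C, formazan dissolved in DMSO, absorbance read at 570 nm. Data normalised to solvent control and CC50 fitted.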

[7] = Cytotoxicity against human imHC cells assessed as reduction in cell viability incubated for 48 hrs by MTT assay; format: toxicity, cell-based; summary of the method: as §1
[8] = system: HK-2; assay: Cytotoxicity against human HK-2 cells assessed as reduction in cell viability incubated for 48 hrs by MTT assay; format: toxicity, cell-based; settings: hk-2, 48 h; summary of the method: as §1
[9] = system: Caco-2; assay: Cytotoxicity against human Caco-2 cells assessed as reduction in cell viability incubated for 48 hrs by MTT assay; format: functional; summary of the method: as §1
[10] = system: Calu-3; assay: Cytotoxicity against human Calu-3 cells assessed as reduction in cell viability incubated for 48 hrs by MTT assay; format: functional; summary of the method: as §1
[11] = system: SH-SY5Y; assay: Cytotoxicity against human SH-SY5Y cells assessed as reduction in cell viability incubated for 48 hrs by MTT assay; format: functional; summary of the method: as §1
[12] = Selectivity index, ratio of CC50 for human HepG2 to IC50 for SARS CoV-2 (01/human/Jan2020/Thailand) infected in African green monkey Vero E6 cells; format: toxicity; settings: read-out: Ratio CC50/IC50
[13] = Selectivity index, ratio of CC50 for human imHC to IC50 for SARS CoV-2 (01/human/Jan2020/Thailand) infected in African green monkey Vero E6 cells; format: toxicity; settings: read-out: Ratio CC50/IC50
[14] = Selectivity index, ratio of CC50 for human HK-2 to IC50 for SARS CoV-2 (01/human/Jan2020/Thailand) infected in African green monkey Vero E6 cells; format: toxicity; settings: HK-2 cells, read-out: Ratio CC50/IC50
[15] = Selectivity index, ratio of CC50 for human Caco-2 to IC50 for SARS CoV-2 (01/human/Jan2020/Thailand) infected in African green monkey Vero E6 cells; format: toxicity; settings: Caco-2 cells, read-out: Ratio CC50/IC50
[16] = Selectivity index, ratio of CC50 for human Calu-3 to IC50 for SARS CoV-2 (01/human/Jan2020/Thailand) infected in African green monkey Vero E6 cells; format: toxicity; settings: Calu-3 cells, read-out: Ratio CC50/IC50
[17] = Selectivity index, ratio of CC50 for human SH-SY5Y to IC50 for SARS CoV-2 (01/human/Jan2020/Thailand) infected in African green monkey Vero E6 cells; format: toxicity; settings: read-out: Ratio CC50/IC50
[18] = biological target: Replicase polyprotein 1ab (Severe acute respiratory syndrome coronavirus 2, UniProt P0DTD1); assay: Inhibition of C-terminal His 6 tagged SARS CoV-2 main protease transfected in Escherichia coli BL21 (DE3); design: species or system Severe acute respiratory syndrome-related coronavirus
[19] = system: SARS-CoV-2; assay: Antiviral activity against SARS CoV-2 (01/human/Jan2020/Thailand) infected in African green monkey Vero E6 cells for assessed as inhibition of viral replication preincubated for 1 hr followed by viral adsorption for 2 hrs and measured after 48 hrs by hoechst staining based analysis; format: functional, organism-based; settings: Severe acute respiratory syndrome coronavirus 2, (01/human/Jan2020/Thailand), Vero C1008

CCC(CC)COC(=O)[C@H](C)N[P@](=O)(OC[C@H]1O[C@@](C#N)(c2ccc3c(N)ncnn23)[C@H](O)[C@@H]1O)Oc1ccccc1 [REMDESIVIR]
IC50 [1]: 43 nM
IC50 [2]: 86 nM
IC50 [3]: 2710 nM
IC50 [4]: 2650 nM

C=C1CC[C@@H]2[C@](C)(CO)[C@H](O)CC[C@@]2(C)[C@@H]1C/C=C1/C(=O)OC[C@H]1O [ANDROGRAPHOLIDE]
IC50 [1]: 1680 nM
Activity ([1]; Severe acute respiratory syndrome coronavirus 2, dose 0.1-100 µg/ml, DDE = dose-dependent effect): Dde
IC50 [2]: 34 nM
IC50 [3]: 6580 nM
IC50 [4]: 280 nM
Activity [5]: Dde
Activity [6]: 81.52 µM
Activity [7]: 44.55 µM
Activity [8]: 34.11 µM
Activity [9]: 52.3 µM
Activity [10]: 58.03 µM
Activity [11]: 13.19 µM
selectivity ratio [12]: 2400
selectivity ratio [13]: 1310
selectivity ratio [14]: 1000
selectivity ratio [15]: 1540
selectivity ratio [16]: 1710
selectivity ratio [17]: 388
IC50 [18]: 15000 nM
IC50 [19]: 19000 nM

O=C(Nc1ccc([N+](=O)[O-])cc1Cl)c1cc(Cl)ccc1O [NICLOSAMIDE]
IC50 [1]: 900 nM

CCN(CCO)CCCC(C)Nc1ccnc2cc(Cl)ccc12 (stereo unspecified) [HYDROXYCHLOROQUINE]
IC50 [1]: > 50000 nM
